Results on 13 molecules are retold here after article PMC10685803 (RSC Chemical Biology, 2023).

The labels stand for the following.
B5: DAXX Helical Bundle domain (DHB_(DAXX), residues 55-144 hDAXX) (domain or fragment, human, UniProt Q9UER7 55-144, looked up)
chain: GKKCYKLENEKLFEEFLELCKMQTADHPEVVPFLYNRQQRAHSLFLASAEFCNILSRVLSRARSRPAKLYVYINELCTVLKAHSAKKKLN
B8: DAXX Interacting Domain of ATRX (DID_(ATRX), residues 1190-1325 hATRX) (domain or fragment, human, UniProt P46100 1190-1325, looked up)
chain: RTSTKRKQADITSSSSSDIEDDDQNSIGEGSSDEQKIKPVTENLVLSSHTGFCQSSGDEALSKSVPVTVDDDDDDNDPENRIAKKMLLEEIKANLSSDEDGSSDDEPEEGKKRTGKQNEENPGDEEAKNQVNSESD

The test system of one data set is HCT116 cells. As to the kind of experiment: Lactate dehydrogenase. The class given is cell-based. Particulars: chloroalkane versions, 2% serum, 4 and 24 h. In a few lines:
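HCT116 cells were seeded at 5000 per well in DMEM/10% FCS for 24 h, then switched to medium with 2% FCS. They were given titrated peptide (up to 50 μM; 1% v/v DMSO final) for 4 or 24 h, with 1% DMSO-only controls. Released LDH was measured by colorimetric kit and normalised to 0.1% Triton X-100 lysis. Mean of three independent measurements ± 1 SD.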

Data set [1] in a line: Solubility limit of stitched peptides. The class given is physicochemical. Particulars: peptides synthesized with an N-terminal FAM moiety; method not described.
In data set [2] the target is T1, DHBDAXX (residues 55-144 hDAXX) (Homo sapiens, UniProt Q9UER7).
T1 sequence (Q9UER7 55-144): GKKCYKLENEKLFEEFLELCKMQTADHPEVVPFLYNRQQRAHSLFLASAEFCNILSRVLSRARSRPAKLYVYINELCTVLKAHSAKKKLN
As to the kind of experiment: Fluorescence polarisation saturation binding of FAM-labelled peptide to DHBDAXX. Particulars: fluorescence anisotropy Kd. A general note: Fluorescence polarisation rises when a labelled molecule tumbles more slowly, as on binding a larger partner.

In data set [3] the target is B5. As to the kind of experiment: ITC. Background: ITC needs no label: the signal is the heat of the interaction.
For data set [4], the target named is B8. As to the kind of experiment: fluorescence polarisation.
Data set [5] addresses B8. As to the kind of experiment: ITC.
Data set [6] deals with T1, DHBDAXX (residues 55-144 hDAXX). The conditions noted are these: read-out: Kd (competitive binding affinity); competitive displacement of FAM-SPEP7 from DHBDAXX.
Data set [7] has the same target. As to the kind of experiment: Isothermal titration calorimetry. The class given is binding. The conditions noted are these: ITC, 25 °C, ATRX fragments (Table 1), no unit in table.

≈ marks a conversion by molar mass, not a printed value.

Turning to `CC[C@H](C)[C@@H]1NC(=O)[C@H](CCC(=O)O)NC(=O)[C@H](C)NC(=O)[C@H](CC(C)C)NC(=O)[C@H](CC(C)C)NC(=O)C2(CCCC=CCCCCCC[C@@](C)(C(=O)N[C@@H](CC(N)=O)C(=O)N[C@@H](CC(C)C)C(=O)N[C@@H](CO)C(N)=O)NC(=O)[C@H](CCCCN)NC1=O)CCCC=CCCC[C@](C)(NC(=O)[C@H](CCCNC(=N)N)NC(=O)[C@H](CC(N)=O)NC(=O)[C@H](CCC(=O)O)NC(=O)[C@@H]1CCCN1C(=O)[C@H](CC(=O)O)NC(=O)[C@H](CC(N)=O)NC(=O)[C@@H](N)CC(=O)O)C(=O)N[C@@H](C)C(=O)N[C@@H](CCCCN)C(=O)N[C@@H](CCCCN)C(=O)N2` (some centres unmarked) [STPEP2], the “cellular toxicity (LDH release)” value with HCT116 cells is listed as “no significant cellular toxicity”. This molecule also gave a solubility limit in data set [1] of 11 µM (≈ 28.9 µg/mL).

With `CC[C@H](C)[C@@H]1NC(=O)[C@H](CCC(=O)O)NC(=O)[C@H](C)NC(=O)[C@H](CC(C)C)NC(=O)[C@H](CC(C)C)NC(=O)[C@H](C)NC(=O)C2(CCCC=CCCCCCC[C@@](C)(C(=O)N[C@@H](C)C(=O)N[C@@H](CC(N)=O)C(=O)N[C@@H](CC(C)C)C(=O)N[C@@H](CO)C(N)=O)NC1=O)CCCC=CCCC[C@](C)(NC(=O)[C@H](CC(N)=O)NC(=O)[C@H](CCC(=O)O)NC(=O)[C@@H]1CCCN1C(=O)[C@@H](N)CC(N)=O)C(=O)N[C@@H]([C@@H](C)CC)C(=O)N[C@@H](C)C(=O)N[C@@H](CCCCN)C(=O)N2` (some centres unmarked) [STPEP7], the “cellular toxicity (LDH release)” value with HCT116 cells is on record as “no significant cellular toxicity”. The “fold decrease in binding compared to FAM-SPEP7” value in data set [2] is recorded as approximately 7 fold. The solubility limit in data set [1] was 49 µM (≈ 110 µg/mL).

B1: PEP_(ATRX), peptide fragment of ATRX (1264–1285) (peptide, UniProt P46100 1264-1285, looked up)
peptide: DNDPENRIAKKMLLEEIKANLS
Molecule B1 came in with a dH in data set [3] of -13.3 kcal/mol.

B2: ATRX (1263–1290) peptide (peptide, UniProt P46100 1263-1290, looked up)
peptide: DDNDPENRIAKKMLLEEIKANLSSDEDG
In data set [3], B2 displayed a dH of -13.4 kcal/mol.

B3: ATRX (1255–1289) peptide (peptide, UniProt P46100 1255-1289, looked up)
peptide: PVTVDDDDDDNDPENRIAKKMLLEEIKANLSSDED
Turning to B3, the dH in data set [3] was -12.2 kcal/mol.

B4: ATRX (1267–1290) peptide (peptide, UniProt P46100 1267-1290, looked up)
peptide: PENRIAKKMLLEEIKANLSSDEDG
In data set [3], B4 showed a dH of -11.9 kcal/mol.

The term Kd denotes a measure of binding affinity in units of concentration. Take B5: the dissociation constant (Kd) in data set [4] came out at 193 nM; in data set [5] it was 80 nM.

B6: ATRX (1267–1284) peptide (peptide, UniProt P46100 1267-1284, looked up)
peptide: PENRIAKKMLLEEIKANL
For B6, the dH in data set [3] is -9.3 kcal/mol.

B7: ATRX (1265–1290) peptide (peptide, UniProt P46100 1265-1290, looked up)
peptide: NDPENRIAKKMLLEEIKANLSSDEDG
For the molecule B7, the dH in data set [3] was -13.3 kcal/mol.

In data set [3], B8 displayed a dH of -11.7 kcal/mol.

B9: DIDATRX: DAXX Interacting Domain of ATRX, residues 1190–1325 hATRX, recombinant (protein)
chain: RTSTKRKQADITSSSSSDIEDDDQNSIGEGSSDEQKIKPVTENLVLSSHTGFCQSSGDEALSKSVPVTVDDDDDDNDPENRIAKKMLLEEIKANLSSDEDGSSDDEPEEGKKRTGKQNEENPGDEEAKNQVNSESD
modifications: left off: His6, N-terminal, state not stated
With B9, in data set [6], the Kd was determined as 193 nM. In data set [7], the ΔG was −9.69 and the “−TΔS” value is 2.06. In addition, the ΔH in data set [7] (error in parentheses) is on record as −11.7 (0.10).

B10: ATRX (1255–1284) peptide (peptide, UniProt P46100 1255-1284, looked up)
peptide: PVTVDDDDDDNDPENRIAKKMLLEEIKANL
On to B10, for which the dH in data set [3] is -10.6 kcal/mol.

B11: ATRX (1261–1290) peptide (peptide, UniProt P46100 1261-1290, looked up)
peptide: DDDDNDPENRIAKKMLLEEIKANLSSDEDG
B11: the dH in data set [3] was -13.8 kcal/mol.
